High-throughput results: PubChem BioAssay, Broad Institute
The list is not random: actives were taken first. Their share in the collection is about 3.1%.
FGF22 binding: FGF22 (human) thermal shift binding | Q9HCT0 | 340,000 compounds, 1.5% hits | AID 651658 | activity (Tm shift, normalised), % at 9.99 µM | recombinant FGF22 thermal shift, SYPRO orange fluorescence; percent of sucrose octasulfate shift, DMSO zero;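 active = mean Tm shift, scaled 0 neutral to 100 positive control, at about 1.3% or above, every replicate too, limit read from the data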
Target sequence (Q9HCT0 whole entry, looked up): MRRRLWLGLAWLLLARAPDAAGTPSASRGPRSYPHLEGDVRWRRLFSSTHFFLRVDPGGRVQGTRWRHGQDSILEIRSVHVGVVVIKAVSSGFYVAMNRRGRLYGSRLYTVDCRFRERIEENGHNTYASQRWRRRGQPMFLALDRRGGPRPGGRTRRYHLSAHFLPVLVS
PAX8 reporter: lowers PAX8-driven luciferase in RMG-I cells. RMG-I TPO-luciferase reporter, SteadyGlo, 24 h. inhibition, % at 12.6 µM. 360,000 compounds, 1.2% hits. AID 652154;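 active = mean replicate inhibition at least 60% with every replicate also reaching 60%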;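 note: luciferase light reporting Pax8 driven TPO promoter activity; plate controls were median of neutral control wells for no effect and mitoxantrone controls for full effect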
PGC1a acetyl inh: lowers PGC1a acetylation signal in U2OS cells; inhibition, % at 15.6 µM; AlphaScreen anti-acetyl-lysine; with virally co-expressed GCN5 acetyltransferase; 350,000 compounds, 0.17% hits;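 active = every replicate shows inhibition of at least 40%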;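 note: 0% = neutral control wells and 100% = positive control wells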
EWS-Fli inh: blocks EWS/Fli oncoprotein-driven transcription; inhibition, % at 12.6 µM; A673 NR0B1-luciferase reporter, viability-normalised; 350,000 compounds, 0.67% hits;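 active = mean inhibition of at least 50% after viability correction, with every replicate also passing that limit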;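 note: firefly luciferase signal divided by Alamar Blue viability fluorescence both relative to DMSO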
FN deposit inh: fibronectin deposition inhibition; AH1F fibroblasts, Alexa488-fibronectin deposition fluorescence, overnight; inhibition, % at 12.6 µM; AID 743247; 350,000 compounds, 0.086% hits;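 active = mean inhibition across replicates of 30% or more, regardless of how many single replicates reach that level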;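 note: positive control wells lacked labelled fibronectin entirely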
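Schedule: 1 h cell adhesion before compound, then overnight fibronectin incubation; test system: AH1F fibroblast monolayer depositing Alexa488-labelled fibronectin into matrix; quantity: 10000 AH1F cells per well; probe or stimulus: fluorescent fibronectin at 24 nM final; signal: fluorescence, ex 485 nm, em 525 nm; evaluation: percent inhibition as loss of matrix-bound fibronectin fluorescence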
HIV Env fusion: blocks HIV Env-driven cell-cell fusion; inhibition, % at 12.3 µM; HeLa-JRFL Env/CEM21 cell fusion, luciferase; 360,000 compounds, 1.1% hits;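 active = mean replicate inhibition score of at least 50 and every replicate individually at or above 50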;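 note: 0% = plate neutral controls and 100% = maraviroc near 300 nM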
Active calls of the source: *; ? = inconclusive; nt = no result shown; [ ] = another dose, or the depositor's remark.

SMILES	FGF22 binding	PAX8 reporter	PGC1a acetyl inh	EWS-Fli inh	FN deposit inh	HIV Env fusion
O=C(NCC[C@H]1CC[C@@H](NS(=O)(=O)c2cccc(F)c2)[C@H](CO)O1)C1CCCCC1	0	7	-1	-2	0	-3[16.7 µM]
C[C@@H]1CN([C@H](C)CO)C(=O)c2cc(NS(C)(=O)=O)ccc2O[C@@H](C)CCCCO[C@H]1CN(C)C(=O)Nc1ccc2c(c1)OCO2	0	nt	20	-6	nt	15[16.7 µM]
Cc1nc(CNS(=O)(=O)c2ccc3c(c2)CCCC3)cs1	0	20	nt	1	-17	60*
Cn1c(NC2CCCCC2)cc(=O)n(C)c1=O	0	-20	nt	0	1	4
O=C(C[C@@H]1CC[C@@H]2[C@H](COC[C@@H](O)CN2Cc2ccc(Cl)cc2)O1)NCc1cccc(F)c1	0	nt	-12	nt	-19	nt
Cc1ccc(-n2c(C)c([N+](=O)[O-])c3ccc(O)c(CN(C)C)c32)cc1	nt	-10	-6	nt	5	62*
Cc1ccccc1-c1ccc([C@H]2[C@@H](CO)N3CCCCN(S(C)(=O)=O)C[C@H]23)cc1	0	16	-6	0	nt	nt
Cn1c2ccccc2c(=O)c2cc(C#CC3(O)CCCCC3)ccc21	0	33	-4	68*	9	-65
C[C@@H]1CN([C@@H](C)CO)C(=O)Cc2cc(NC(=O)Cn3cnnn3)ccc2O[C@H]1CN(C)CC1CC1	0	nt	2	-2	nt	-7[16.7 µM]
C[C@@H]1CCCCO[C@@H](CN(C)C(=O)CCC(F)(F)F)[C@H](C)CN([C@H](C)CO)C(=O)c2cc(NC(=O)c3ccncc3)ccc2O1	0	9	-2	-8	nt	nt
COc1ccc2c3c([nH]c2c1)[C@H](CO)N(C(=O)C1CCC1)CC31CCN(C(=O)c2ccccn2)CC1	0	-15	-2	-2	nt	nt
COc1cccc(-c2ccc3c(c2)[C@@H]2[C@@H](CCN2S(=O)(=O)c2ccc(F)cc2)[C@H](CO)N3C)c1	0	?	-26	0	-14	nt
COc1ccc(NC(=O)Nc2ccc3c(c2)C(=O)N([C@H](C)CO)C[C@@H](C)[C@H](CN(C)Cc2ccc(Oc4ccccc4)cc2)O3)cc1	0	-50	-7	-4	nt	7[16.7 µM]
O=S(=O)(c1ccccc1)c1nc(-c2ccccc2)oc1N1CCOCC1	43*	0	nt	-6	-2	12
CC(C)NC(=O)N(C)C[C@@H]1Oc2ccccc2CC(=O)N(C)C[C@H]1C	nt	nt	nt	nt	-1	nt
CC1(C)C(=O)C2(CCCCC2)C(=O)OC1c1cccn1-c1ccc([N+](=O)[O-])cc1 (stereo unspecified)	0	-8	nt	0	nt	72*
Cc1ccc(OCCCC(=O)Nc2ccc(S(N)(=O)=O)cc2)cc1	43*	-10	6	5	-15	5
Cc1sc2nc(CSCC(=O)Nc3c(F)cccc3F)[nH]c(=O)c2c1C	0	2	5	8	5	nt
O=C(CN1CCOCC1)NCC[C@@H]1CC[C@H](NC(=O)c2ccccc2F)[C@@H](CO)O1	0	-2	5	0	3	7[16.7 µM]
O=C(NC12CC3CC(CC(C3)C1)C2)OCCNC1CCCCC1	nt	-12	nt	0	-1	77*
CO[C@@H]1CN(C)C(=O)c2ccc(NC(=O)Nc3ccccc3F)cc2OC[C@@H](C)NC[C@@H]1C	0	nt	-11	-8	-8	10[16.7 µM]
O=C(c1ccc(CS(=O)c2ccccc2Cl)o1)N1CCN(c2ccccc2)CC1 (stereo unspecified)	0	12	nt	56*	-1	-233
Cc1ccc(S(=O)(=O)Nc2ccc3c(c2)C(=O)N([C@H](C)CO)C[C@@H](C)[C@H](CN(C)S(=O)(=O)c2ccc(F)cc2)O3)cc1	0	nt	-16	-5	nt	60*[16.7 µM]
Cc1ccc(NC(=O)CN2C(=O)S/C(=C\c3ccc(-c4cccc(C(=O)O)c4C)o3)C2=O)cc1C	44*	-6	-10	5	5	0
C[C@@H]1CN([C@H](C)CO)S(=O)(=O)c2ccc(C#CC3CCCC3)cc2O[C@H]1CN(C)Cc1cncnc1	nt	18	-11	20	6	-5[16.7 µM]
SMILES	FGF22 binding	PAX8 reporter	PGC1a acetyl inh	EWS-Fli inh	FN deposit inh	HIV Env fusion
C[C@@H]1CN([C@H](C)CO)C(=O)c2cc(NC(=O)NC3CCCCC3)ccc2O[C@@H](C)CCCCO[C@@H]1CN(C)CC1CCCCC1	0	18	1	15	-5	1[16.7 µM]
CCCn1nc2cc(C(=O)NCc3ccc(OC(F)(F)F)cc3)ccc2c1OCC	43*	1	nt	-5	-6	nt
CN1C(=O)c2cc(NC(=O)Nc3ccc(F)cc3)ccc2OC[C@H]2O[C@@H](CC(=O)NC3CCC3)CC[C@H]21	0	62*	0	-4	-8	nt
O=C(Nc1cccc(F)c1)N1CCCCN2[C@H](CO)[C@H](c3ccc(-c4ccccc4F)cc3)[C@H]2C1	0	?	-13	59*	nt	nt
C[C@H](CO)N1C[C@H](C)[C@@H](CN(C)Cc2ccc(C(F)(F)F)cc2)OCCCC[C@H](C)Oc2ccc(NS(=O)(=O)c3cccs3)cc2C1=O	0	71*	-13	14	nt	-10[16.7 µM]
O=C(O)CSc1ccc(Oc2ccc(SCC(=O)O)cc2)cc1	43*	-9	15	0	nt	5
CC1=CC(=O)N(c2cccc(C(F)(F)F)c2)C1c1ccc(Cl)cc1 (stereo unspecified)	nt	nt	1	nt	6	66*
Cc1ccc(CNC(=O)C2CSC3(C)CCC(=O)N23)cc1 (stereo unspecified)	43*	-9	7	-1	5	?
C[C@H]1CN([C@@H](C)CO)C(=O)c2cc(NC(=O)Cn3cnnn3)ccc2O[C@H]1CN(C)CC1CCCCC1	0	nt	1	10	nt	-7[16.7 µM]
O=C(O)C1CCCN1C(=O)C12CC3CC(CC(C3)C1)C2 (stereo unspecified)	0	0	nt	2	-5	7
CC(=O)Oc1ccc(C(=O)NCCc2ccccc2)cc1	0	-70	6	-8	0	3
CC(C)N1CCN(Cc2cccs2)CC1CCO (stereo unspecified)	0	-3	nt	2	nt	1
NC[C@H]1O[C@@H](n2ccc(N)nc2=O)[C@H](O)[C@@H]1O	0	7	7	8	-6	31
CCCCSc1nc2c([nH]1)c(=S)n(C)c(=O)n2C	0	3	nt	39	-6	-32
CN1CCN(C(=O)C[C@H]2CC[C@H]3[C@@H](COC[C@@H](O)CN3Cc3ccc(Oc4ccccc4)cc3)O2)CC1	0	15	-1	37	10	nt
CCCCCCCN1C2=NCCCN2c2ccccc21	43*	6	-26	11	nt	9
COc1cc(C(C[N+](=O)[O-])c2c(N)n(C)c(=O)n(C)c2=O)ccc1O (stereo unspecified)	0	25	-36	34	0	-12
Cc1noc(C)c1NC(=O)N(C)C[C@@H]1Oc2ccc(NC(=O)NC(C)C)cc2C(=O)N([C@@H](C)CO)C[C@@H]1C	0	-20	3	-10	nt	5[16.7 µM]
COc1ccc2c3c([nH]c2c1)[C@H](CO)N(C(C)=O)CC31CN(C(=O)Nc2ccc(F)cc2)C1	0	nt	nt	-2	nt	-1[16.7 µM]
